Two compounds from ChEMBL document CHEMBL4390653, “Potential anti-herpes and cytotoxic action of novel semisynthetic digitoxigenin-derivatives” (Eur J Med Chem, 2019) can be followed below.

Bounds are passed on as bounds.

The subject of data set [1] is Human alphaherpesvirus 2. The experiment in a line: Potency index, ratio of IC50 for acyclovir to IC50 for test compound for antiviral activity against Herpes simplex virus 2-333 infected in African green monkey Vero cells assessed as inhibition of viral replication after 48 hrs by naphthol blue-black staining-based plaque reduction assay. The data set is classed as functional.

The test system of another data set is HCT-8. In words: Cytotoxicity against human HCT8 cells assessed as inhibition of cell viability after 48 hrs by SRB assay. Format: functional, cell-based. To be noted: HCT-8, 48 h. In short, it runs like this: (§1)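 Cells seeded at 2.5 × 10^4 per well and exposed to a concentration range for 48 h, then SRB total-protein stain. PC3 grown in phenol-red-free DMEM with 1% glutamine; LNCaP in phenol-red-free RPMI 1640 with glutamine and non-essential amino acids. HCT-8 and H460 in RPMI 1640. MRC-5 (plus glutamine and non-essential amino acids) and primary gingival fibroblasts in DMEM. All media had 10% FBS, 37 °C, 5% CO2. Paclitaxel was the reference. IC50 versus untreated controls by nonlinear regression, three independent experiments.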

Another data set relates to NCI-H460. In words: Cytotoxicity against human H460 cells assessed as inhibition of cell viability after 48 hrs by SRB assay. To be noted: NCI-H460, 48 h. The data set is classed as functional, cell-based. The procedure, abridged:
as §1

The subject of data set [2] is Human alphaherpesvirus 2. The experiment in a line: Antiviral activity against Herpes simplex virus 2-333 infected in African green monkey Vero cells assessed as inhibition of viral replication after 48 hrs by naphthol blue-black staining-based plaque reduction assay. To be noted: Human alphaherpesvirus 2, 333, Vero. The data set is classed as functional, organism-based. The procedure, abridged:
(§2)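 Vero cells in MEM with 10% FBS, 37 °C, 5% CO2. Confluent monolayers (2.5 × 10^5 cells/well) infected with about 100 PFU for 1 h at 37 °C. Non-cytotoxic concentrations were added after infection. Cells were then PBS-washed and overlaid with MEM plus 1.5% carboxymethylcellulose, with or without compound, for 48 h. Fixed, naphthol blue-black stained, plaques counted under a stereomicroscope. IC50 versus untreated controls by nonlinear regression; mean of three independent experiments.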

A short description of data set [3]: Cytotoxicity against human HGF cells assessed as inhibition of cell viability after 48 hrs by SRB assay. Format: cell-based. In short, it runs like this: as §1
Data set [4] can be described thus: Selectivity index, ratio of Cytotoxicity against African green monkey Vero cells assessed as reduction in cell viability after 48 hrs by SRB assay to Antiviral activity against Herpes simplex virus 2-333 infected in African green monkey Vero cells assessed as inhibition of viral replication after 48 hrs by naphthol blue-black staining-based plaque reduction assay. The data set is classed as toxicity. The conditions noted are these: Vero cells infected with HSV-2 333, read-out: Ratio CC50/IC50. The procedure, abridged: (§3)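 Selectivity index = CC50 in Vero cells (SRB, 48 h) divided by plaque-reduction IC50 for the same virus strain.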

The next data set deals with LNCaP. In words: Cytotoxicity against human LNCAP cells assessed as inhibition of cell viability after 48 hrs by SRB assay. The data set is classed as functional, cell-based. The procedure, abridged:
as §1

Data set [5] has as its system Human alphaherpesvirus 1. In words: Potency index, ratio of IC50 for acyclovir to IC50 for test compound for antiviral activity against acyclovir-sensitive Herpes simplex virus 1 KOS infected in African green monkey Vero cells assessed as inhibition of viral replication after 48 hrs by naphthol blue-black staining-based plaque reduction assay. Format: functional, strain KOS.

Data set [6] is described as follows: Selectivity index, ratio of Cytotoxicity against African green monkey Vero cells assessed as reduction in cell viability after 48 hrs by SRB assay to Antiviral activity against acyclovir-resistant Herpes simplex virus 1 29-R infected in African green monkey Vero cells assessed as inhibition of viral replication after 48 hrs by naphthol blue-black staining-based plaque reduction assay. To be noted: Vero cells infected with HSV-1 29-R, read-out: Ratio CC50/IC50. The data set is classed as toxicity. In short, it runs like this: as §3

The nature of data set [7]: Inhibition of porcine cortex Na+/K+-ATPase alpha1/2/3 subunit using ATP as substrate preincubated for 30 mins followed by substrate addition and measured after 30 mins by malachite green reagent-based assay. More on the design: species or system Sus scrofa.
The subject of the next data set is MRC5. The experiment in a line: Cytotoxicity against human MRC5 cells assessed as inhibition of cell viability after 48 hrs by SRB assay. The data set is classed as cell-based. To be noted: MRC5, 48 h. The procedure, abridged: as §1
Data set [8] in a line: Cytotoxicity against African green monkey Vero cells assessed as reduction in cell viability after 48 hrs by SRB assay. The data set is classed as cell-based. The conditions noted are these: chlorocebus sabaeus. The procedure, abridged: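 Vero cells in MEM with 10% FBS, seeded at 2.5 × 10^4 cells/well. Exposed to a range of concentrations for 48 h at 37 °C, 5% CO2, then sulforhodamine B total-protein staining. CC50 is the concentration reducing viability by 50% versus untreated controls, from nonlinear regression; mean ± SD of three independent experiments.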

Data set [9] has as its system Human alphaherpesvirus 1. In words: Antiviral activity against acyclovir-resistant Herpes simplex virus 1 29-R infected in African green monkey Vero cells assessed as inhibition of viral replication after 48 hrs by naphthol blue-black staining-based plaque reduction assay. Format: functional, organism-based. To be noted: Human alphaherpesvirus 1, 29-R, Vero, 48 h; read-out: IC50. The procedure, abridged: as §2

Data set [10] deals with Human alphaherpesvirus 1. In words: Antiviral activity against acyclovir-sensitive Herpes simplex virus 1 KOS infected in African green monkey Vero cells assessed as inhibition of viral replication after 48 hrs by naphthol blue-black staining-based plaque reduction assay. The data set is classed as functional, organism-based. To be noted: Human alphaherpesvirus 1, strain KOS. In short, it runs like this:
as §2

A short description of data set [11]: Selectivity index, ratio of Cytotoxicity against African green monkey Vero cells assessed as reduction in cell viability after 48 hrs by SRB assay to Antiviral activity against acyclovir-sensitive Herpes simplex virus 1 KOS infected in African green monkey Vero cells assessed as inhibition of viral replication after 48 hrs by naphthol blue-black staining-based plaque reduction assay. The data set is classed as toxicity. To be noted: Vero cells infected with HSV-1 KOS, read-out: Ratio CC50/IC50. In short, it runs like this: as §3

In another data set the test system is PC-3. The experiment in a line: Cytotoxicity against human PC3 cells assessed as inhibition of cell viability after 48 hrs by SRB assay. Format: functional, cell-based. The conditions noted are these: PC-3, 48 h. The procedure, abridged: as §1
For a further data set, the system named is A549. The experiment in a line: Cytotoxicity against human A549 cells assessed as inhibition of cell viability after 48 hrs by SRB assay. Format: functional, cell-based. The conditions noted are these: A549, 48 h.

As to `C[C@]12CC[C@H](NC(=O)CO)C[C@H]1CC[C@@H]1[C@@H]2CC[C@]2(C)[C@@H](C3=CC(=O)OC3)CC[C@]12O`, the “Ratio IC50” value was found to be 11 in the data set on Human alphaherpesvirus 2 [1] and 6 in the data set with Human alphaherpesvirus 1 [5]. Further, the IC50 in the data set with HCT-8 was 690 nM; with NCI-H460, 260 nM; in the data set on Human alphaherpesvirus 2 [2] it was 300 nM; in data set [3] it was 1670 nM; in the data set on LNCaP, 810 nM; in data set [7], 843 nM. The IC50 in the data set on MRC5 amounted to 250 nM; in the data set on Human alphaherpesvirus 1 [9] it was 190 nM; with Human alphaherpesvirus 1 [10] it was 240 nM; in the data set on PC-3, 420 nM. Besides, the selectivity ratio at 48 h is over 1000 in data set [4], over 1580 in data set [6] and over 1250 in [11]. The 50% cytotoxic concentration (CC50) at 48 h in data set [8] is over 300000 nM.
With `C[C@]12CC[C@H](NC(=O)CNCCO)C[C@H]1CC[C@@H]1[C@@H]2CC[C@]2(C)[C@@H](C3=CC(=O)OC3)CC[C@]12O`, the “Ratio IC50” value in the data set on Human alphaherpesvirus 2 [1] came out at 12; with Human alphaherpesvirus 1 [5] it was 6. For the same compound, the 50% inhibitory concentration (IC50) in the data set on HCT-8 stood at 90 nM; in the data set with NCI-H460, 70 nM; in the data set with Human alphaherpesvirus 2 [2] it was 270 nM; in [3], 660 nM; in the data set on LNCaP, 130 nM; in [7] it was 1990 nM. The IC50 came out at 130 nM in the data set on MRC5; 180 nM in the data set with Human alphaherpesvirus 1 [9]; 190 nM with A549; 230 nM in the data set on Human alphaherpesvirus 1 [10]; 180 nM in the data set on PC-3. Moreover, the selectivity ratio at 48 h in data set [4] was over 1110; in data set [6], over 1670; in [11], over 1300. Further, in data set [8], the CC50 at 48 h was over 300000 nM.
